# Most compounds without a hit are left out; they make up all but 1.4% or so of the library.
# NR2E3 ag-1: NR2E3 (human) agonism. GST-NR2E3/biotin-RetCOR TR-FRET, 1536-well. inhibition of corepressor binding, % at 4.78 µM. 0.12% of 320,000 active;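 active means percent inhibition above the cutoff of mean plus 3 SD of all tested compounds, set per screening campaign, cut at about 20% in these data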
# Target sequence (Q9Y5X4 whole entry, looked up): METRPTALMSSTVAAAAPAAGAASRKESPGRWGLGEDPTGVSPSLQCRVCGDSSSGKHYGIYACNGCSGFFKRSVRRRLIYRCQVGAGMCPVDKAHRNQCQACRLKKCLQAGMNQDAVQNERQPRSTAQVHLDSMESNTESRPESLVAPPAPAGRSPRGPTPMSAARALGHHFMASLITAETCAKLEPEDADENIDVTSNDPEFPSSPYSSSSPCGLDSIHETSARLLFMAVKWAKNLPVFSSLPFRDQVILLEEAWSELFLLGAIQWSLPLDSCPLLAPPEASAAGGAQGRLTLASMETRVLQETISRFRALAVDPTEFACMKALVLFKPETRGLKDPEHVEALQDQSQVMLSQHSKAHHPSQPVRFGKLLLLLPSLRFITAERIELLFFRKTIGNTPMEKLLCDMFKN
#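 Material: NR2E3–RetCOR corepressor complex / Incubation: Compound–protein incubation for 5 h at 4 °C / Dosing: compound at 4.8 µM, single dose / Detection: time-resolved FRET / Benchmarks: high control biotin, low control 0.6% DMSO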
# NR1D1 modulator: Rev-erb alpha (human) modulation; activity, % at 10 µM; 0.79% of 370,000 active; Rev-erbα–FITC-DNA binding, fluorescence polarization, 90 min;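 active means activity above about 14%, limit read from the data; passing the limit was not always enough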
# PG9 Ab binder: small molecules binding HIV-1 gp120 antibody PG9; TR-FRET gp120-PG9 antibody binding; inhibition, % at 6.7 µM; 0.43% of 360,000 active; AID 624416; in the data active means inhibition above about 8.5%
# NR2E3 ag-2: activates human NR2E3 receptor | CHO-S Gal4-NCOR/VP16-NR2E3 two-hybrid, luciferase | inhibition of corepressor binding, % at 3.98 µM | 0.35% of 360,000 active;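 active means inhibition above the mean of all tested compounds plus 3 SD, cut at about 70% in these data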;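 further: higher means lower luciferase signal from less NR2E3 corepressor binding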
# NR1D1 mod conf: Rev-erb alpha (human) modulation, hit confirmation; shares compounds with NR1D1 modulator; Rev-erb alpha FITC-DNA binding, fluorescence polarization, 90 min; activation, % at 25 µM; 61% of 3,000 active; AID 1259319;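 active means activation at or above a set limit, or at least 3 SD above the negative control mean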
# RORg DNA counter: counter-screen for Rev-erb alpha modulators: RORgamma DNA binding; shares compounds with NR1D1 modulator; purified RORgamma protein-FITC-DNA binding, fluorescence polarization; IC50, µM; 8% of 910 active; AID 1259320;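 active means Compounds whose fitted half-maximal concentration for disrupting protein-DNA binding is below 10 micromolar; the record names Rev-erb in its text, so the target is in doubt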
# Numbers stand for hits; - = inactive; . = not tested or not shown.
SMILES,NR2E3 ag-1,NR1D1 modulator,PG9 Ab binder,NR2E3 ag-2,NR1D1 mod conf,others
C[C@@H](O)CC#Cc1ccc2oc(=O)c(-n3cc(-c4ccsc4)nn3)cc2c1,-,-,-,-,.,
O=C(NC1CCCN(c2ccc(C(F)(F)F)cn2)C1)c1cc(Cl)ccc1F (stereo not drawn),-,20,-,-,-,
Cn1c2ccccc2c(=O)c2cc(C#CC3(O)CCCCC3)ccc21,-,-,-,-,.,
COc1ccc(Cn2ccc3ccc(-c4ccc5ccn(C(=O)c6ccc(C)cc6)c5c4)cc32)cc1,.,37,.,.,45,RORg DNA counter=-
CCOC(=O)c1c(-c2cccs2)csc1NC(=O)c1ccncc1,-,29,-,-,28,
Cc1[nH]c2ccccc2c1/C=C/c1cc[n+](C)cc1,.,250.8,-,-,172.3,RORg DNA counter=-
CCOc1ccc2[nH]c3c(=O)n(CCC4=CCCCC4)cnc3c2c1,-,19.4,-,-,-,
COC(=O)C1CN(Cc2cn(Cc3ccc(Cl)cc3)nn2)CCS(=O)(=O)N1Cc1ccc(Cl)cc1 (stereo not drawn),.,-,.,.,.,
CC(Sc1nc2ccccc2c(=O)n1C)C(=O)Nc1ccc2c(c1)OCCO2 (stereo not drawn),-,27,-,-,12,
C=CCOc1ccc(/C(O)=C2\C(=O)C(=O)N(CCN(C)C)C2c2cccs2)cc1 (stereo not drawn),-,29.4,-,-,34.9,RORg DNA counter=-
Cc1cccc2nc(-c3ccco3)c(Nc3ccccc3)n12,-,-,-,-,.,
COc1ccccc1N(C(=O)c1snc(C(N)=O)c1N)C(C(=O)NC1CCCC1)c1ccc(N(C)C)cc1 (stereo not drawn),-,36.2,-,-,-,
Cc1ccccc1NC(=O)Cc1nc(COC(=O)c2cc(Br)ccc2O)cs1,-,-,-,-,.,
CCCNC(=O)C[C@H]1CC[C@H]2[C@@H](COc3ccc(NC(=O)Nc4ccc(C#N)cc4)cc3C(=O)N2C)O1,.,35.6,.,.,18.8,
COc1nc(-c2ccccc2)ccc1-c1noc(-c2cccs2)n1,-,59,-,-,40,RORg DNA counter=-
Cc1cc(/C=C2\SC(=S)NC2=O)cc(C)c1O,-,-,-,-,.,
C[C@@H]1ON(C)[C@H]2C[C@H]3c4[nH]c5cccc(Br)c5c4CCN3C(=O)[C@@H]12,.,-,-,.,.,
COc1ccc(Cn2ccc3ccc(-c4ccc5ccn(C(=O)C6CCCCC6)c5c4)cc32)cc1,.,-,.,.,.,
Clc1ccccc1OCc1nn2c(-c3ccncc3)nnc2s1,-,-,-,-,.,
COc1cccc(C(=O)n2ccc3ccc(-c4ccc5ccn(Cc6ccc(C#N)cc6)c5c4)cc32)c1,.,48.4,.,.,-,
COc1ccc(NC(=O)c2cc3sccc3n2Cc2ccc(F)cc2)cc1OC,-,-,-,-,.,
COC(=O)c1ccc(/C=C2/SC(=S)N(CCCC(=O)Nc3ccc(O)cc3)C2=O)cc1,-,-,-,-,.,
C[C@@H]1COc2cc(Br)ccc2S(=O)(=O)N1Cc1cn(Cc2ccc(Br)cc2)nn1,.,-,.,.,.,
NCCCC(N)C(=O)O (stereo not drawn),.,-,.,.,.,
CCN(CC)c1ccc(-c2c(C#N)c(N)nc(OC)c2C#N)cc1,-,177.6,-,-,136.7,RORg DNA counter=-
SMILES,NR2E3 ag-1,NR1D1 modulator,PG9 Ab binder,NR2E3 ag-2,NR1D1 mod conf,others
Cc1oc2cc3oc(=O)c4c(c3cc2c1C)CCC4,-,49,-,-,44,RORg DNA counter=-
CCCCCCc1nc2c(=O)[nH]c3ccccc3c2o1,-,52,-,-,-,
CN(CC(=O)Nc1ccc(Cl)c(C(F)(F)F)c1)C(=O)c1cn2ccccc2n1,-,20.5,-,-,-,
COCCn1c(C)cc(C(=O)COC(=O)c2cc3c(s2)CCC3)c1C,-,-,-,-,.,
Cn1c(=O)c2c(c3ccccc31)OC(C)(C)C=C2,.,-,-,.,.,
Cc1ccc(OCCNC(=O)CCc2nc3sc4c(c3c(=O)[nH]2)CCCC4)cc1,-,19.5,-,-,-,
O=C(CSc1ccc(-c2ccc(Cl)cc2)nn1)N1CCCc2ccccc21,-,-,-,-,.,
CCN1C(=O)[C@H]2[C@@H](c3ccc(C)cc3)N[C@]3(CCCN(Cc4ccc(F)cc4)C3=O)[C@H]2C1=O,.,-,-,-,.,
CCOC(=O)c1ccc2nc(Nc3nc4ccc(F)cc4s3)sc2c1,-,35,-,-,31,RORg DNA counter=-

# From PubChem
